STAT3 blocker: inhibitors of IL-6 induced STAT3 signaling | inhibition, % at 5.5 µM | 0.89% of 190,000 active | U3A cells, IL-6 STAT3-luciferase reporter, luminescence; host cell line lacks STAT1 | AID 862;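 active = inhibition above the mean inhibition across all screened compounds plus 3 SD, cut at about 44% in these data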
NF-kB expr up: raises NF-kB expression in human neuronal cells; NF-kB reporter expression; hits give high values; AID 1239; fold change at 12.5 µM; 1.6% of 190,000 active; in the data active = fold change above about 3.3
STAT3 act: STAT3 signaling activation. U3A cells, IL-6 STAT3-luciferase reporter, luminescence; 100% = signal with IL-6 EC80 alone. activation (% of control), % at 5.6 µM. 0.91% of 190,000 active;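 active = activation above the screen-wide mean of compound activation plus 3 SD, cut at about 130% in these data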
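Material: human U3A cells carrying STAT3-luciferase construct. Measured by: reporter luminescence signal. Timing: compound 1 h, then IL-6 6 h at 37 °C.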
STAT1 blocker: inhibitors of IFN-gamma induced STAT1 signaling; 0.35% of 200,000 active; inhibition, % at 5.5 µM; NIH 3T3 STAT1-luciferase reporter, luminescence;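 active = inhibition above a set limit, the mean inhibition across all tested compounds plus 3 SD, cut at about 34% in these data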
STAT1 act: increases IFN-gamma driven STAT1 reporter signal; NIH 3T3 STAT1-luciferase reporter, luminescence; 100% = IFN-gamma alone, no compound; activation (% of control), % at 5.5 µM; 2.6% of 200,000 active; AID 932;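 active = activation above the screen-wide mean activation plus 3 SD, cut at about 130% in these data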
APP 5'UTR act: activates APP 5'UTR luciferase reporter | SH-SY5Y APP 5'UTR luciferase reporter, luminescence; zero percent = DMSO vehicle wells | activation, % at 2 µM | 1% of 190,000 active | AID 1276;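 active = activation above a set limit, based on mean plus 3 SD of controls, cut at about 140% in these data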
A number is an active result. This is a sample that favours compounds with a hit; in the whole collection about 5.1% have one here.

What do the screens show for `CCOc1ccccc1NC(=S)N1CCC(c2nc3ccccc3o2)CC1`?
STAT3 blocker: inactive; NF-kB expr up: inactive; STAT3 act: inactive; STAT1 blocker: inactive; STAT1 act: inactive

What do the screens show for `COc1cccc(N=c2oc3ccc(OC)cc3cc2-c2nc3ccccc3[nH]2)c1`?
STAT3 blocker: inactive; NF-kB expr up: inactive; STAT3 act: 151.4; STAT1 blocker: inactive; STAT1 act: 134.8; APP 5'UTR act: inactive

What do the screens show for `C/C(=N/NC(=O)c1ccc2c(c1)OCO2)c1ccc(Br)s1`?
STAT3 blocker: inactive; NF-kB expr up: inactive; STAT3 act: inactive; STAT1 blocker: inactive; STAT1 act: 136.3; APP 5'UTR act: inactive

How did Cn1c(-c2ccc(F)cc2)cnc1SCC(=O)N1CCCCC1 do in these assays?
STAT3 blocker: inactive; NF-kB expr up: 3.9; STAT3 act: inactive; STAT1 blocker: inactive; STAT1 act: 138; APP 5'UTR act: inactive

Results for CCOC(=O)c1c(C)[nH]c(C(=O)N2CCN(c3ccc(OC)cc3)CC2)c1C ?
STAT3 blocker: inactive; NF-kB expr up: inactive; STAT3 act: inactive; STAT1 blocker: inactive; STAT1 act: inactive; APP 5'UTR act: inactive

What do the screens show for `Cc1ccc(/C=N/NC(=S)N2CCOCC2)cc1`?
STAT3 blocker: inactive; NF-kB expr up: inactive; STAT3 act: inactive; STAT1 blocker: inactive; STAT1 act: 131; APP 5'UTR act: inactive

How did CCCS(=O)(=O)N1CCC(C(=O)NCCC(C)C)CC1 do in these assays?
STAT3 blocker: inactive; NF-kB expr up: inactive; STAT3 act: inactive; STAT1 blocker: inactive; STAT1 act: inactive; APP 5'UTR act: inactive

How did COc1cccc(Nc2nc(-c3ccc(O)cc3)cs2)c1 do in these assays?
STAT3 blocker: inactive; NF-kB expr up: 3.85; STAT3 act: inactive; STAT1 blocker: inactive; STAT1 act: inactive; APP 5'UTR act: inactive

What do the screens show for `O=C(Nc1cccc([N+](=O)[O-])c1)Nc1cccc([N+](=O)[O-])c1`?
STAT3 blocker: inactive; NF-kB expr up: inactive; STAT3 act: inactive; STAT1 blocker: inactive; STAT1 act: inactive; APP 5'UTR act: inactive

What do the screens show for `Nc1ccc2nc(NC(=O)C3CCCCC3)sc2c1`?
STAT3 blocker: inactive; NF-kB expr up: 4.8; STAT3 act: inactive; STAT1 blocker: inactive; STAT1 act: 146; APP 5'UTR act: inactive

What do the screens show for `CCCCn1c(=NC(=O)c2ccco2)c(C(=O)OCC)cc2c(=O)n3ccccc3nc21`?
STAT3 blocker: inactive; NF-kB expr up: inactive; STAT3 act: inactive; STAT1 blocker: inactive; STAT1 act: inactive; APP 5'UTR act: inactive

How did Cc1ccc(-n2ncc3c(NCc4ccco4)ncnc32)c(C)c1 do in these assays?
STAT3 blocker: inactive; NF-kB expr up: inactive; STAT3 act: inactive; STAT1 blocker: inactive; STAT1 act: inactive; APP 5'UTR act: inactive

How did COc1ccc(NC(=S)Nc2ccc(N)c([N+](=O)[O-])c2)cc1 do in these assays?
STAT3 blocker: inactive; NF-kB expr up: 3.3; STAT3 act: inactive; STAT1 blocker: inactive; STAT1 act: inactive; APP 5'UTR act: inactive

Results for CCOC(=O)c1ccc(N=C2C(=S)N(c3ccc(C(=O)OCC)cc3)C(=N)N2/N=C/c2ccccc2)cc1 ?
STAT3 blocker: inactive; NF-kB expr up: inactive; STAT3 act: inactive; STAT1 blocker: inactive; STAT1 act: inactive; APP 5'UTR act: inactive

How did CC(C)C(Nc1ncnc2c1oc1ccccc12)C(=O)O (configuration not stated) do in these assays?
STAT3 blocker: inactive; STAT3 act: inactive; STAT1 blocker: inactive; STAT1 act: inactive; APP 5'UTR act: inactive

What do the screens show for `Cc1ccc(C2CCN(C(=S)Nc3cccc(C)c3)C2)cc1` (configuration not stated)?
STAT3 blocker: inactive; NF-kB expr up: inactive; STAT3 act: inactive; STAT1 blocker: inactive; STAT1 act: inactive; APP 5'UTR act: inactive

Results for O=C(/C=C/c1ccco1)N1CCCC(c2ccccc2)C1 (configuration not stated) ?
STAT3 blocker: inactive; NF-kB expr up: inactive; STAT3 act: inactive; STAT1 blocker: inactive; STAT1 act: inactive; APP 5'UTR act: inactive

How did COc1ccc(/C(N)=N/OC(=O)CSc2ccccc2)cc1OC do in these assays?
STAT3 blocker: inactive; NF-kB expr up: inactive; STAT3 act: inactive; STAT1 blocker: inactive; STAT1 act: 145.4; APP 5'UTR act: inactive

What do the screens show for `Cn1c(SCC(=O)c2ccccc2)nnc1-c1ccncc1`?
STAT3 blocker: inactive; NF-kB expr up: inactive; STAT3 act: inactive; STAT1 blocker: inactive; STAT1 act: inactive; APP 5'UTR act: inactive

Assay outcomes (PubChem)
